The IC95 is the concentration at which the effect reaches the 95% level. One may read the pIC50 as the IC50 on a negative log10 scale, so that one unit is a factor of ten. Read a high pIC50 as a low IC50. One may read the pKd as the negative decadic logarithm of the Kd, by convention in mol/L. A high value points to a low Kd. A word on the half-life: it is the time in which the quantity being followed falls by half. A high value points to slow loss.

Data on 69 compounds can be found in ChEMBL document CHEMBL1126643, “Synthesis and evaluation of 2-pyridinone derivatives as HIV-1-specific reverse transcriptase inhibitors. 4. 3-[2-(Benzoxazol-2-yl)ethyl]-5-ethyl-6-methylpyridin-2(1H)-one and analogues” (J Med Chem, 1993).

pIC50, pKd: −log10 of the molar value.

Data set [1] concerns the target Human immunodeficiency virus type 1 reverse transcriptase (Human immunodeficiency virus 1) (UniProt Q72547). In words: Cell culture inhibitor concentration required to inhibit the spread of HIV-1 strain III B infection in MT-4 human T-lymphoid cells. Format: functional, cell-based.
Data set [2] deals with T1, Human immunodeficiency virus type 1 reverse transcriptase (Human immunodeficiency virus 1, UniProt Q72547). In words: Tested for inhibition against HIV-1 RT (used (poly)rC-(oligo)dG as the template).
Data set [3] can be described thus: Plasma equilibrium dissociation constant was determined. Type of data set: functional, cell-free, Homo sapiens. The essentials:
(§1)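 Compound from 1 mM DMSO stock added to pH 7.4 phosphate/NaCl buffer with human plasma (10-fold diluted plasma), initial compound 10 μM; triplicate aliquots centrifuged through filter tubes, filtrate analysed by HPLC.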

A short description of data set [4]: Percent unbound determined for whole normal human plasma. Type of data set: functional. In a few lines: as §1
Data set [5] is described as follows: Half life was determined. Format: ADME. The note with it: 0.1 N HCl in 90% ethanol. The essentials:
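Acid hydrolysis: stock aliquot added to stirred ethanol/1 N HCl (8.9:1.0 mL) at 37 °C; aliquots withdrawn at intervals, quenched into pH 7.7 0.1 M MES buffer and analysed by HPLC.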

The target of data set [6] is T1, Human immunodeficiency virus type 1 reverse transcriptase. In words: Inhibition against HIV-1 RT (used (poly)rC-(oligo)dG as the template); not characterized.

As to `CCc1cc(CCc2nc3cccc(F)c3o2)c(S)nc1C`, in data set [1], the 95% effect level (IC95) was put at 200 nM.

As to `CCc1cc(CCc2nc3ccc(C)cc3o2)c(=O)[nH]c1C`, the pIC50 in data set [2] is 6.76.

In turn, `CCc1cc(CCc2nc3c(F)cccc3o2)c(O)nc1C` showed a pIC50 in data set [2] of 7.82. Besides, in data set [3], the pKd is 4.62. The compound further gave an IC95 in data set [1] of 50 nM. The Unbound in data set [4] worked out at 4%.

`CCc1cc(CCc2nc3cccc(Cl)c3o2)c(O)nc1C` gave a pIC50 in data set [2] of 7.41. Further, in data set [3], the pKd was 5.38. In addition, it took 100 nM to reach the 95% level in data set [1] (IC95). The compound further displayed an Unbound in data set [4] of 0.7%.

For the compound `CCc1cc(CNc2nc3ccccc3o2)c(O)nc1C`, the pIC50 in data set [2] is 5.90. In data set [1], this compound yielded an IC95 of 10000 nM.

On to `CCc1cc(CCc2cc3ccccc3o2)c(O)nc1C`, for which the pIC50 in data set [2] is 6.89.

`CCc1cc(CCc2nc3c(F)ccc(F)c3o2)c(S)nc1C` returned an IC95 in data set [1] of 200 nM.

Take `CCc1cc(CCc2cc3cnccc3o2)c(O)nc1C`: in data set [2], the pIC50 was 4.87.

As for `CCc1cc(CCc2ccccc2)c(=O)[nH]c1C`, in data set [2], the pIC50 is 4.30. Compared with the last compound, the pIC50 is 0.57 log units lower.

As to `CCc1cc(Cc2nc3ccccc3o2)c(O)nc1C`, the pIC50 in data set [2] is 4.35.

In the case of `CCCc1cc(CCc2nc3c(Cl)ccc(Cl)c3o2)c(=O)[nH]c1C`, the pIC50 in data set [2] was 7.47.

Turning to `CCCc1cc(CCc2nc3ccccc3o2)c(O)nc1C`, in data set [2], the negative-log IC50 (pIC50) was 7.08.

In turn, `CCc1cc(/C=C\c2nc3ccccc3o2)c(=O)[nH]c1C` had a pIC50 in data set [2] of 5.52. This pIC50 is 1.56 log units lower than that of the compound before.

Consider `CCc1cc(CCc2nc3ccccc3o2)c(S)nc1C`, for which the pIC50 in data set [2] is 7.62. In data set [1], the IC95 worked out at 200 nM.

On to `CCc1cc(CCC2=NC3CCCCC3O2)c(=O)[nH]c1C` (stereo not drawn), for which the pIC50 in data set [2] is 7.24.

In data set [2], `CCc1cc(CCc2nc3c(Cl)cccc3o2)c(O)nc1C` had a pIC50 of 7.21. In data set [3], the pKd was 4.75. It took 100 nM to reach the 95% level in data set [1] (IC95). For the same compound, the Unbound in data set [4] turned out to be 3%.

For the compound `CCc1cc(CCc2nc3c(Cl)ccc(Cl)c3o2)c(=O)[nH]c1C`, in data set [2], the pIC50 is 7.85.

As to `Cc1[nH]c(=O)c(CCc2nc3ccccc3o2)cc1C(N)=O`, in data set [2], the pIC50 is 4.38.

As to `CCc1cc([S+]([O-])Cc2nc3c(Cl)ccc(Cl)c3o2)c(O)nc1C` (stereo not drawn), in data set [2], the pIC50 is 5.85. This pIC50 lies 1.47 log units higher than the previous one.

The compound `Cc1nc(O)c(CCc2nc3ccccc3o2)cc1CO` gave a pIC50 in data set [2] of 5.47.

In data set [2], `CCc1cc(CCc2nc3c(C)ccc(C)c3o2)c(=O)[nH]c1C` had a pIC50 of 7.55. This pIC50 is 2.08 log units higher than that of the compound before.

Regarding `CCc1cc(SCc2nc3c(Cl)ccc(Cl)c3o2)c(=O)[nH]c1C`, the pIC50 in data set [2] was 7.96. For the same compound, in data set [5], the half-life turned out to be 34 min.

As to `CCc1cc(OCC(=O)Nc2ccccc2O)c(O)nc1C`, the IC50 entry in data set [6] is listed as “not characterized”.

For the compound `Cc1[nH]c(=O)c(CCc2nc3ccccc3o2)cc1C(C)C`, the pIC50 in data set [2] was 7.32.

`CCc1cc(CCc2nc3c(C)ccc(C)c3o2)c(=S)[nH]c1C`: the pIC50 in data set [2] is 7.28.

In data set [2], `CCc1cc(OCc2nc3c(Cl)ccc(Cl)c3o2)c(=O)[nH]c1C` had a pIC50 of 7.06. Moreover, in data set [5], the half-life is 11 min.

As for `CCc1cc(CCc2nc3cc(F)ccc3o2)c(=O)[nH]c1C`, in data set [2], the pIC50 was 5.77.

`CCc1cc(SCc2nc3c(Cl)ccc(Cl)c3o2)c(O)nc1C` returned an IC95 in data set [1] of 50 nM. This lies in the double-digit nanomolar range.

In data set [2], `CCc1cc(CCC(=O)Nc2ccccc2O)c(=O)[nH]c1C` gave a pIC50 of 5.27.

Regarding `CCc1cc(CCc2nc3ccc(F)cc3o2)c(O)nc1C`, in data set [2], the pIC50 was 6.35. This pIC50 lies 1.08 log units higher than the previous one.

The compound `Cc1nc(O)c(CCc2nc3ccccc3o2)cc1-c1ccccc1` gave a pIC50 in data set [2] of 5.96.

With `CCc1cc(CCc2nc3cccc(F)c3o2)c(=S)[nH]c1C`, the pIC50 in data set [2] is 7.37.

In data set [2], `CCC1=C(C)NC(N)C(CCc2nc3ccccc3o2)=C1` (stereo not drawn) gave a pIC50 of 4.00.

In turn, `CCc1cc(CCC(=O)Nc2c(O)cc(Cl)cc2Cl)c(O)nc1C` gave a pIC50 in data set [2] of under 3.52.

Compound `CCc1c[nH]c(=O)c(CCc2nc3ccccc3o2)c1` showed a pIC50 in data set [2] of 6.75.

In the case of `CCc1cc(CCc2nc3ccccc3o2)c(O)nc1C`, in data set [2], the pIC50 is 7.64. For the same compound, the half-life in data set [5] came to 218 min. Besides, the pKd in data set [3] was 4.67. Further, it took 100 nM to reach the 95% level in data set [1] (IC95). In data set [4], this compound yielded an Unbound of 4%.

`Cc1cc(CCc2nc3ccccc3o2)c(O)nc1C` gave a pIC50 in data set [2] of 6.77.

`CCc1cc(CCc2ccc3ccccc3c2)c(=O)[nH]c1C` had a pIC50 in data set [2] of 5.08.

Turning to `CCc1cc(CCc2nc3cccc(Cl)c3o2)c(S)nc1C`, it took 200 nM to reach the 95% level in data set [1] (IC95).

In the case of `CCc1cc(CCc2nc3cccc(C)c3o2)c(=O)[nH]c1C`, the pIC50 in data set [2] is 7.40.

The compound `CCc1cc(CCc2nc3c(Cl)cccc3o2)c(S)nc1C` showed a pIC50 in data set [2] of 7.52.

Compound `CCc1cc(CCc2nc3c(C)ccc(C)c3o2)c(S)nc1C` displayed an IC95 in data set [1] of 200 nM.

`COCc1cc(CCc2nc3ccccc3o2)c(=O)[nH]c1C` showed a pIC50 in data set [2] of 5.68.

`Cc1cc(CCc2nc3c(Cl)ccc(Cl)c3o2)c(=O)[nH]c1C` showed a pIC50 in data set [2] of 7.01. Compared with the last compound, the pIC50 is 1.33 log units higher.

`CCc1cc(S(=O)(=O)Cc2nc3c(Cl)ccc(Cl)c3o2)c(O)nc1C` showed a pIC50 in data set [2] of 6.69.

In the case of `CCc1cc(CCc2ncc(-c3ccccc3)o2)c(O)nc1C`, in data set [2], the pIC50 was 6.41.

Take `CCc1cc(CCc2ccc3ccccc3n2)c(O)nc1C`: the pIC50 in data set [2] was 5.61.

With `CCc1cc(OCc2nc3ccccc3o2)c(=O)[nH]c1C`, the pIC50 in data set [2] was 6.72. In addition, the half-life in data set [5] came out at 12 min.

`CCc1cc(CCc2nc3c(Cl)ccc(Cl)c3o2)c(S)nc1C`: the pIC50 in data set [2] is 7.52. The compound further came in with an IC95 in data set [1] of 100 nM.

As for `CCc1cc(CCc2nc3cccc(Cl)c3o2)c(=S)[nH]c1C`, the pIC50 in data set [2] was 7.54.

`CCc1cc(NCc2nc3ccccc3o2)c(O)nc1C`: the half-life in data set [5] amounted to 35 min. This compound also registered an IC95 in data set [1] of 800 nM.

In the case of `CCc1cc(OCc2nc3c(Cl)ccc(Cl)c3o2)c(O)nc1C`, the IC95 in data set [1] came out at 200 nM. This counts as sub-micromolar.

For `CCc1cc(CCc2nc3c(F)cccc3o2)c(S)nc1C`, in data set [1], it took 100 nM to reach the 95% level (IC95).

Compound `CCc1cc(NCC(=O)Nc2c(O)cc(Cl)cc2Cl)c(O)nc1C` showed a pIC50 in data set [2] of under 3.52.

`CCc1cc(CCc2nc3c(C)ccc(C)c3o2)c(O)nc1C`: the pKd in data set [3] was 5.92. The compound further returned an IC95 in data set [1] of 300 nM. Further, in data set [4], the Unbound came out at 0.2%.

Take `CCc1cc(CCCc2nc3ccccc3o2)c(O)nc1C`: the pIC50 in data set [2] was 4.80.

`CCc1cc(CCc2nc3c(C)cccc3o2)c(=O)[nH]c1C` gave a pIC50 in data set [2] of 7.48.

The compound `CCc1cc(/C=C/c2nc3ccccc3o2)c(O)nc1C` had a pIC50 in data set [2] of 5.23.

With `Cc1nc(O)c(CCc2nc3ccccc3o2)cc1C#N`, the pIC50 in data set [2] is 6.51.

`CCc1cc(CCc2nc3cccc(F)c3o2)c(O)nc1C`: in data set [2], the pIC50 is 7.43. Also, the pKd in data set [3] is 5.09. The Unbound in data set [4] amounted to 1.4%.

In data set [2], `CCc1cc(NCc2nc3c(Cl)ccc(Cl)c3o2)c(O)nc1C` [L-697661] had a pIC50 of 7.70. For the same compound, in data set [5], the half-life worked out at 17 min. The same compound registered an IC95 in data set [1] of 100 nM. Besides, the Unbound in data set [4] came out at 0.4%.

For the compound `CCc1cc(CCc2nc3c(F)ccc(F)c3o2)c(=S)[nH]c1C`, in data set [2], the pIC50 was 7.82.

`CCc1cc(CCc2ccccn2)c(O)nc1C` showed a pIC50 in data set [2] of 3.59.

Regarding `CCc1cc(CCc2nc3c(F)ccc(F)c3o2)c(O)nc1C`, in data set [2], the pIC50 was 7.85. Besides, in data set [3], the pKd was 4.74. In addition, the IC95 in data set [1] turned out to be 50 nM. The Unbound in data set [4] stood at 3%.

`Cc1nc(O)c(CCc2nc3ccccc3o2)cc1N(C)C`: the pIC50 in data set [2] is 5.73.

In the case of `CCc1cc(CCc2nc3c(F)cccc3o2)c(=S)[nH]c1C`, the pIC50 in data set [2] was 7.89.

The compound `CCc1cc(CCc2nc3c(Cl)ccc(Cl)c3o2)c(O)nc1C` had a pKd in data set [3] of 6.12. The compound further displayed an IC95 in data set [1] of 50 nM. Moreover, the Unbound in data set [4] was determined as 0.1%.

On to `CCc1cc(NCC(=O)Nc2ccccc2O)c(O)nc1C`, for which the IC50 result in data set [6] is “not characterized”.

In data set [3], `CCc1cc(CCc2nc3c(C)cccc3o2)c(O)nc1C` showed a pKd of 5.61. Further, the IC95 in data set [1] amounted to 100 nM. The same compound displayed an Unbound in data set [4] of 0.4%.
